≈ marks a conversion by molar mass, not a printed value.
Key:
Rattus norvegicus [1] = experiment: Antiinflammatory activity in Wistar rat assessed as inhibition of carrageenan-induced paw edema measured after 3 hrs at 6 mg/kg, po equimolar dose of indomethacin administered 1 hr before carrageenan challenge; format: functional
Outline: (§1)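 Wistar rats of either sex, 120–140 g, fasted 24 h, n = 6 per group. Compounds were suspended in 1.0% aqueous sodium CMC and dosed orally, equimolar to indomethacin 6 mg/kg, 1 h before subplantar carrageenan (1.0% w/v, 0.1 mL) into the right hind paw. Paw volume was read by plethysmometer before and after injection. Results are % inhibition versus vehicle control. ANOVA with Dunnett's test.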

Rattus norvegicus [2] = experiment: Antiinflammatory activity in Wistar rat assessed as inhibition of carrageenan-induced paw edema measured after 1 hr at 6 mg/kg, po equimolar dose of indomethacin administered 1 hr before carrageenan challenge; format: functional; outline: as §1
Rattus norvegicus [3] = experiment: Gastrointestinal toxicity in Wistar rat assessed as ulcer incidence at 34.84 mg/kg, po; format: organism-based; design: dose 34.84 mg/kg, route oral; conditions: in vivo
Rattus norvegicus [4] = experiment: Gastrointestinal toxicity in Wistar rat assessed as ulcer incidence at 38.27 mg/kg, po; format: organism-based; design: dose 38.27 mg/kg, route oral; conditions: in vivo
Rattus norvegicus [5] = experiment: Gastrointestinal toxicity in Wistar rat assessed as gastric mucosal layer disruption at 38.27 mg/kg, po by histopathological study; format: organism-based, Gastric mucosa; design: dose 38.27 mg/kg, route oral; conditions: in vivo
Rattus norvegicus [6] = experiment: Gastrointestinal toxicity in Wistar rat assessed as gastric mucosal layer disruption at 40.71 mg/kg, po by histopathological study; format: organism-based, Gastric mucosa; design: dose 40.71 mg/kg, route oral; conditions: in vivo
[7] = Induction of nitric oxide release at 0.1 mM in pH 7.4 phosphate buffer in presence of 5 mM L-cysteine by Griess method; conditions: pH 7.4, 100 µM
Mus musculus = experiment: Analgesic activity in Swiss albino mouse assessed as inhibition of acetic acid-induced writhing at 0.00001911 mol/kg, po administered 1 hr before acetic acid challenge measured after 25 mins; format: functional
Outline: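 Acetic acid writhing in mice. Compounds were suspended in 1.0% aqueous sodium CMC and given orally at equimolar doses equivalent to 6 mg/kg indomethacin (0.00001911 mol/kg). Writhes were counted over 25 min after treatment, n = 6, and reported as % inhibition versus vehicle control. One-way ANOVA with Dunnett's test.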

Rattus norvegicus [8] = experiment: Gastrointestinal toxicity in Wistar rat assessed as gastric mucosal layer disruption at 33.70 mg/kg, po by histopathological study; format: organism-based, Gastric mucosa; design: dose 33.7 mg/kg, route oral; conditions: in vivo, 33.7 mg/kg
Rattus norvegicus [9] = experiment: Gastrointestinal toxicity in Wistar rat assessed as gastric mucosal layer disruption at 34.84 mg/kg, po by histopathological study; format: organism-based, Gastric mucosa; design: dose 34.84 mg/kg, route oral; conditions: in vivo
Rattus norvegicus [10] = experiment: Gastrointestinal toxicity in Wistar rat assessed as ulcer index at 40.71 mg/kg, po; format: organism-based; design: dose 40.71 mg/kg, route oral; conditions: in vivo
Rattus norvegicus [11] = experiment: Gastrointestinal toxicity in Wistar rat assessed as ulcer index at 33.70 mg/kg, po; format: organism-based; design: dose 33.7 mg/kg, route oral; conditions: in vivo, 33.7 mg/kg
Rattus norvegicus [12] = experiment: Antiinflammatory activity in Wistar rat assessed as inhibition of carrageenan-induced paw edema measured after 2 hrs at 6 mg/kg, po equimolar dose of indomethacin administered 1 hr before carrageenan challenge; format: functional; outline: as §1
Rattus norvegicus [13] = experiment: Gastrointestinal toxicity in Wistar rat assessed as ulcer index at 34.84 mg/kg, po; format: organism-based; design: dose 34.84 mg/kg, route oral; conditions: in vivo
Aorta = experiment: Vasorelaxant activity in Wistar rat aorta assessed as inhibition of norepinephrine-induced contractions; format: functional, tissue-based
Outline: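 Endothelium-intact aortic rings were accepted only if relaxation was ≥70% of the NE-induced contraction. Rings were then contracted with NE or 30 mM KCl, and test compounds were added cumulatively once a stable plateau was reached. EC50 values were calculated from cumulative concentration-response curves.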

Rattus norvegicus [14] = experiment: Gastrointestinal toxicity in Wistar rat assessed as ulcer index at 38.27 mg/kg, po; format: organism-based; design: dose 38.27 mg/kg, route oral; conditions: in vivo
Rattus norvegicus [15] = experiment: Gastrointestinal toxicity in Wistar rat assessed as ulcer incidence at 33.70 mg/kg, po; format: organism-based; design: dose 33.7 mg/kg, route oral; conditions: in vivo, 33.7 mg/kg
Rattus norvegicus [16] = experiment: Gastrointestinal toxicity in Wistar rat assessed as ulcer incidence at 40.71 mg/kg, po; format: organism-based; design: dose 40.71 mg/kg, route oral; conditions: in vivo
Rattus norvegicus [17] = experiment: Gastrointestinal toxicity in Wistar rat assessed as gastric mucosal layer disruption at 24 mg/kg, po by histopathological study; format: organism-based, Gastric mucosa; design: dose 24 mg/kg, route oral; conditions: in vivo
Rattus norvegicus [18] = experiment: Gastrointestinal toxicity in Wistar rat assessed as ulcer incidence at 24 mg/kg, po; format: organism-based; design: dose 24 mg/kg, route oral; conditions: in vivo
Rattus norvegicus [19] = experiment: Antiinflammatory activity in Wistar rat assessed as inhibition of carrageenan-induced paw edema measured after 3 hrs at 6 mg/kg, po administered 1 hr before carrageenan challenge; format: functional; outline: as §1
Rattus norvegicus [20] = experiment: Antiinflammatory activity in Wistar rat assessed as inhibition of carrageenan-induced paw edema measured after 1 hr at 6 mg/kg, po administered 1 hr before carrageenan challenge; format: functional; outline: as §1
Rattus norvegicus [21] = experiment: Antiinflammatory activity in Wistar rat assessed as inhibition of carrageenan-induced paw edema measured after 2 hrs at 6 mg/kg, po administered 1 hr before carrageenan challenge; format: functional; outline: as §1

SMILES	Activity [7]	EC50 (Aorta)	inhibition in vivo (Rattus norvegicus [1])	inhibition in vivo (Rattus norvegicus [2])	Activity (Rattus norvegicus [3])	Activity (Rattus norvegicus [4])	Activity (Rattus norvegicus [5])	Activity (Rattus norvegicus [6])	inhibition (INH) (Mus musculus)	Activity (Rattus norvegicus [8])	Activity (Rattus norvegicus [9])	Activity (Rattus norvegicus [10])	Activity (Rattus norvegicus [11])	inhibition in vivo (Rattus norvegicus [12])	Activity (Rattus norvegicus [13])	Activity (Rattus norvegicus [14])	Activity (Rattus norvegicus [15])	Activity (Rattus norvegicus [16])	also measured
O=C(CO[N+](=O)[O-])NNC(=O)c1ccc(-n2[nH]c(=O)cc2-c2ccccc2O)cc1	0.69%	17.8 µg/mL (≈ 43.1 µM)	16.4%	23%					16.66%					19.3%					
O=C(CO[N+](=O)[O-])NNC(=O)c1ccc(-n2[nH]c(=O)cc2-c2ccc(Cl)cc2)cc1	0.66%	21.3 µg/mL (≈ 49.4 µM)	5.84%	5.88%					10.78%					11.4%					
O=C(CO[N+](=O)[O-])NNC(=O)c1ccc(-n2[nH]c(=O)cc2-c2ccccc2)cc1	0.51%	26.7 µg/mL (≈ 67.3 µM)	20.5%	19.8%					53.92%					16.1%					
O=C(CO[N+](=O)[O-])NNC(=O)c1ccc(-n2[nH]c(=O)cc2-c2ccc([N+](=O)[O-])cc2)cc1	0.39%	49.1 µg/mL (≈ 111 µM)	24%	23.6%	Non-toxic	Non-toxic	Non-toxic	Non-toxic	45.09%	Non-toxic	Non-toxic	Non-toxic	Non-toxic	27.1%	Non-toxic	Non-toxic	Non-toxic	Non-toxic	
COc1ccccc1-c1cc(=O)[nH]n1-c1ccc(C(=O)NNC(=O)CO[N+](=O)[O-])cc1	0.32%	66.8 µg/mL (≈ 156 µM)	57.9%		Non-toxic	Non-toxic	Non-toxic	Non-toxic	51.96%	Non-toxic	Non-toxic	Non-toxic	Non-toxic	55.7%	Non-toxic	Non-toxic	Non-toxic	Non-toxic	inhibition in vivo at 6 mg/kg (Rattus norvegicus [2]; dose 6 mg/kg): 55.1%
CCOC(=O)c1c(-c2ccccc2OC)n(-c2ccc(C(=O)NNC(=O)CO[N+](=O)[O-])cc2)[nH]c1=O	0.35%	63.1 µg/mL (≈ 126 µM)	25.1%	31%	Non-toxic	Non-toxic	Non-toxic	Non-toxic	50.98%	Non-toxic	Non-toxic	Non-toxic	Non-toxic	30.7%	Non-toxic	Non-toxic	Non-toxic	Non-toxic	
O=C(O)Cc1ccccc1Nc1c(Cl)cccc1Cl [DICLOFENAC]																			Activity (Rattus norvegicus [17]): Toxic; Activity (Rattus norvegicus [18]): Toxic
COc1ccc2c(c1)c(CC(=O)O)c(C)n2C(=O)c1ccc(Cl)cc1 [INDOMETHACIN]									54.9%										inhibition in vivo at 6 mg/kg (Rattus norvegicus [19]): 57.9%; inhibition in vivo at 6 mg/kg (Rattus norvegicus [20]): 52.7%; inhibition in vivo at 6 mg/kg (Rattus norvegicus [21]): 58.3%

The next lines start with results.

Activity [7]	EC50 (Aorta)	SMILES	inhibition in vivo (Rattus norvegicus [1])	inhibition in vivo (Rattus norvegicus [2])	Activity (Rattus norvegicus [3])	Activity (Rattus norvegicus [4])	Activity (Rattus norvegicus [5])	Activity (Rattus norvegicus [6])	inhibition (INH) (Mus musculus)	Activity (Rattus norvegicus [8])	Activity (Rattus norvegicus [9])	Activity (Rattus norvegicus [10])	Activity (Rattus norvegicus [11])	inhibition in vivo (Rattus norvegicus [12])	Activity (Rattus norvegicus [13])	Activity (Rattus norvegicus [14])	Activity (Rattus norvegicus [15])	Activity (Rattus norvegicus [16])	also measured
0.46%	35.5 µg/mL (≈ 75.6 µM)	CCOC(=O)c1c(-c2ccccc2)n(-c2ccc(C(=O)NNC(=O)CO[N+](=O)[O-])cc2)[nH]c1=O	59.6%	54%	Non-toxic	Non-toxic	Non-toxic	Non-toxic	56.86%	Non-toxic	Non-toxic	Non-toxic	Non-toxic	57.8%	Non-toxic	Non-toxic	Non-toxic	Non-toxic	
0.49%	28.2 µg/mL (≈ 54.8 µM)	CCOC(=O)c1c(-c2ccc([N+](=O)[O-])cc2)n(-c2ccc(C(=O)NNC(=O)CO[N+](=O)[O-])cc2)[nH]c1=O	22.2%	27.8%					45.9%					28.1%					
0.27%	70.8 µg/mL (≈ 146 µM)	CCOC(=O)c1c(-c2ccccc2O)n(-c2ccc(C(=O)NNC(=O)CO[N+](=O)[O-])cc2)[nH]c1=O	21.1%	27.8%					10.78%					26.6%					
0.37%	50.2 µg/mL (≈ 99.6 µM)	CCOC(=O)c1c(-c2ccc(Cl)cc2)n(-c2ccc(C(=O)NNC(=O)CO[N+](=O)[O-])cc2)[nH]c1=O	6.43%	3.2%					6.86%					10.4%					
